≈ marks a conversion by molar mass, not a printed value. One block for each compound: values may come before it.
Key:
[1] = test system: Trypanosoma cruzi; experiment: Antitrypanosomal activity against intracellular Trypanosoma cruzi infected in human U2OS cells assessed as parasite growth inhibition incubated for 72 hrs by confocal microscopy; assay type: functional, organism-based
[2] = Selectivity index, ratio of IC50 for human U2OS cells to IC50 for intracellular Trypanosoma cruzi infected in human U2OS cells; assay type: toxicity, cell-based; details: for selectivity ratio: U2OS cells, read-out: Selectivity Index
Procedure, shortened: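 Host U2OS cell counts and intracellular parasite infection ratio were read from the same 72 h DRAQ5-stained confocal imaging assay. CC50 and EC50 came from 4-parameter logistic fits, and the selectivity index is their ratio.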

[3] = Intrinsic clearance in mouse liver microsomes at 1 uM incubated for 15 to 30 mins by LC/MS/MS analysis; assay type: ADME, Microsome; details: time 15-30 min
[4] = Kinetic solubility of compound in aqueous buffer at pH 6.8 incubated for 16 to 24 hrs by HPLC analysis; assay type: physicochemical; details: time 16-24 hrs, read-out: Kinetic_solubility
[5] = Permeability of compound incubated for 3 hrs by PAMPA assay; assay type: ADME; details: read-out: permeability
[6] = Intrinsic clearance in human liver microsomes at 1 uM incubated for 15 to 30 mins by LC/MS/MS analysis; assay type: ADME, Microsome; details: time 15-30 min

Compound: c1ccc(-c2nc(N3CCn4ccnc4C3)c3ccccc3n2)nc1
IC50 ([1]; Trypanosoma cruzi, U2OS, 72 h): 27 µM
selectivity ratio [2]: 1.9

Compound: c1ccc(-c2nc(N3CCc4cccnc4C3)c3ccccc3n2)nc1
IC50 ([1]; Trypanosoma cruzi, U2OS, 72 h): 7.4 µM
selectivity ratio [2]: 4.9

Compound: c1ccc(C2CCN(c3nc(-c4ccccn4)nc4ccccc34)C2)cc1 (stereo not given)
IC50 ([1]; Trypanosoma cruzi, U2OS, 72 h): 0.28 µM
selectivity ratio [2]: 9.7
intrinsic clearance (CLint) [3]: > 500 µL/min/mg
solubility kinetic [4]: 0.7 µg/mL (≈ 1.99 µM)

Compound: CCn1cc2c(N3CCC(c4ccccn4)C3)nc(-c3ccccn3)nc2n1 (stereo not given)
IC50 ([1]; Trypanosoma cruzi, U2OS, 72 h): 1.5 µM
selectivity ratio [2]: 2.3

Compound: Cn1ncc2nc(-c3ccccn3)nc(N3CCC(c4ccccn4)C3)c21 (stereo not given)
Papp at 3 h [5]: 17.1 ×10⁻⁶ cm/s
IC50 ([1]; Trypanosoma cruzi, U2OS, 72 h): 1.8 µM
selectivity ratio [2]: 2.9
solubility kinetic [4]: 99 µg/mL (≈ 277 µM)

Compound: c1ccc(-c2nc(Nc3ccc4[nH]ncc4c3)c3ccccc3n2)nc1
IC50 ([1]; Trypanosoma cruzi, U2OS, 72 h): 6.2 µM
selectivity ratio [2]: 3.5

Compound: c1ccc(-c2nc(N3CCC(c4ccccn4)C3)c3ccccc3n2)nc1 (stereo in doubt; 85-tR1)
IC50 ([1]; u2os): 1.1 µM
Selectivity Index [2]: 4.2

Compound: c1ccc(-c2nc(N3CCCC3c3ccccn3)c3ccccc3n2)nc1 (stereo not given)
IC50 ([1]; Trypanosoma cruzi, U2OS, 72 h): 1.8 µM
selectivity ratio [2]: 25

Compound: c1ccc(-c2nc(NCCn3ccnc3)c3ccccc3n2)nc1
IC50 ([1]; Trypanosoma cruzi, U2OS, 72 h): 49 µM
selectivity ratio [2]: 1

Compound: Cn1ccnc1CNc1nc(-c2ccccn2)nc2ccccc12
IC50 ([1]; Trypanosoma cruzi, U2OS, 72 h): 3.3 µM
selectivity ratio [2]: 14

Compound: N#CC1CCN(c2nc(-c3ccccn3)nc3ccccc23)C1 (stereo not given)
IC50 ([1]; Trypanosoma cruzi, U2OS, 72 h): 7 µM
selectivity ratio [2]: 7.2

Compound: c1ccc(-c2nc(N3CCCCCC3)c3ccccc3n2)nc1
IC50 ([1]; Trypanosoma cruzi, U2OS, 72 h): 0.1 µM

Compound: c1ccc(-c2nc(NCCn3cnc4ccccc43)c3ccccc3n2)nc1
IC50 ([1]; Trypanosoma cruzi, U2OS, 72 h): 8.2 µM
selectivity ratio [2]: 6.1

Compound: NC(=O)C1CCN(c2nc(-c3ccccn3)nc3ccccc23)C1 (stereo not given)
IC50 ([1]; Trypanosoma cruzi, U2OS, 72 h): 23 µM
selectivity ratio [2]: 2.2

Compound: c1ccc(OC2CCN(c3nc(-c4ccccn4)nc4ccccc34)C2)cc1 (stereo not given)
Papp at 3 h [5]: 43 ×10⁻⁶ cm/s
selectivity ratio [2]: 6.5
intrinsic clearance (CLint) [3]: > 500 µL/min/mg
CLint [6]: 361 µL/min/mg
solubility kinetic [4]: 7.7 µg/mL (≈ 20.9 µM)

Compound: Cc1cccc(CNc2nc(-c3ccccn3)nc3ccccc23)n1
IC50 ([1]; Trypanosoma cruzi, U2OS, 72 h): 2.4 µM
selectivity ratio [2]: 21

Compound: CCn1ccc2nc(-c3ccccn3)nc(N3CCC(c4ccccn4)C3)c21 (stereo not given)
IC50 ([1]; Trypanosoma cruzi, U2OS, 72 h): 0.18 µM
selectivity ratio [2]: 28

Compound: c1ccc(N2CCN(c3nc(-c4ccccn4)nc4ccccc34)CC2)cc1
Papp at 3 h [5]: 29.1 ×10⁻⁶ cm/s
IC50 ([1]; Trypanosoma cruzi, U2OS, 72 h): 0.43 µM
intrinsic clearance (CLint) [3]: > 500 µL/min/mg
CLint [6]: 95 µL/min/mg
solubility kinetic [4]: 15 µg/mL (≈ 40.8 µM)

Compound: c1ccc(-c2nc(N3CCC(c4ccccn4)C3)c3ccccc3n2)nc1 (stereo in doubt; 85-tR2)
IC50 ([1]; u2os): 0.96 µM
Selectivity Index [2]: 6.4

Now from value to compound, other results behind:

IC50 ([1]; Trypanosoma cruzi, U2OS, 72 h): 21 µM
Compound: c1ccc(-c2nc(N3CCc4nc[nH]c4C3)c3ccccc3n2)nc1
selectivity ratio [2]: 2.3

Papp at 3 h [5]: 21.9 ×10⁻⁶ cm/s
IC50 ([1]; Trypanosoma cruzi, U2OS, 72 h): 4.2 µM
intrinsic clearance (CLint) [3]: 24 µL/min/mg
CLint [6]: 7 µL/min/mg
solubility kinetic [4]: 84 µg/mL (≈ 247 µM)
Compound: c1ccc(-c2nc(NC3(c4ccccn4)CC3)c3ccccc3n2)nc1
selectivity ratio [2]: 12

IC50 ([1]; Trypanosoma cruzi, U2OS, 72 h): 18 µM
Compound: CCn1ncc2c(N3CCC(c4ccccn4)C3)nc(-c3ccccn3)nc21 (stereo not given)
selectivity ratio [2]: 2.8

IC50 ([1]; Trypanosoma cruzi, U2OS, 72 h): 0.86 µM
Compound: O=S(=O)(c1cccs1)N1CCc2nc(-c3ccccn3)nc(N3CCCCCC3)c2C1
selectivity ratio [2]: > 58

IC50 ([1]; Trypanosoma cruzi, U2OS, 72 h): 2.7 µM
Compound: CCn1cnc2c(N3CCC(c4ccccn4)C3)nc(-c3ccccn3)nc21 (stereo not given)
selectivity ratio [2]: 2.7

IC50 ([1]; Trypanosoma cruzi, U2OS, 72 h): 1.3 µM
Compound: c1ccc(-c2nc(N3CCCC(c4ccccn4)C3)c3ccccc3n2)nc1 (stereo not given)
selectivity ratio [2]: 7.3

IC50 ([1]; Trypanosoma cruzi, U2OS, 72 h): 0.17 µM
Compound: CCCN(CCC)c1nc(-c2ccccn2)nc2ccccc12

IC50 ([1]; Trypanosoma cruzi, U2OS, 72 h): 2.5 µM
Compound: c1ccc(-c2nc(NCc3nc4ccccc4o3)c3ccccc3n2)nc1
selectivity ratio [2]: 16

Papp at 3 h [5]: 41.6 ×10⁻⁶ cm/s
IC50 ([1]; Trypanosoma cruzi, U2OS, 72 h): 0.36 µM
intrinsic clearance (CLint) [3]: 318 µL/min/mg
CLint [6]: 205 µL/min/mg
solubility kinetic [4]: 0.1 µg/mL (≈ 0.273 µM)
Compound: c1ccc(C2CCCN(c3nc(-c4ccccn4)nc4ccccc34)C2)cc1 (stereo not given)
selectivity ratio [2]: 6.4

IC50 ([1]; Trypanosoma cruzi, U2OS, 72 h): 3.3 µM
Compound: c1ccc(-c2nc(N3CCN(c4ccccn4)CC3)c3ccccc3n2)nc1
selectivity ratio [2]: 6.4

IC50 ([1]; Trypanosoma cruzi, U2OS, 72 h): 31 µM
Compound: Cc1ccc(Nc2nc(-c3ccccn3)nc3ccccc23)cn1
selectivity ratio [2]: 1.6

IC50 ([1]; Trypanosoma cruzi, U2OS, 72 h): 1.6 µM
Compound: Cc1cccnc1CNc1nc(-c2ccccn2)nc2ccccc12
selectivity ratio [2]: 15

IC50 ([1]; Trypanosoma cruzi, U2OS, 72 h): 1.9 µM
Compound: Cc1cccc(N2CCN(c3nc(-c4ccccn4)nc4ccccc34)CC2)n1
selectivity ratio [2]: 7
